Laboratory results from article PMC8320079 (ACS Omega, 2021).
“And” between values parts separate entries of the source, which are not always exact repeats. Identical values can stand only once.

Key:
[1] = system: Dalton's lymphoma (DL) cells; experiment: MTT-based cell viability assay, DL cells; settings: for IC50: DL cells, MTT, 24 h, mean ± S.D.; for SI PBMC/DL: selectivity index IC50 (PBMC)/IC50 (DL)
Summary of the method: (§1)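 Test compound dilutions in PBS (pH 7.4), 0 and 0.01–100 μM, applied for 24 h. DL cells were grown in RPMI-1640 with 10% FBS and antibiotics at 37 °C, 5% CO2, and subcultured at 80% confluency. Formazan was read at 570 nm. IC50 came from a four-parameter nonlinear fit of % cytotoxicity versus log concentration. Cisplatin reference; mean ± S.D., n = 3. SI = IC50(PBMC)/IC50(DL or EAC); PBMCs were tested at 0.01–400 μM.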

[2] = system: Ehrlich ascites carcinoma (EAC) cells; experiment: MTT-based cell viability assay, EAC cells; settings: for IC50: EAC cells, MTT, 24 h, mean ± S.D.; for SI PBMC/EAC: selectivity index IC50 (PBMC)/IC50 (EAC)
Summary of the method: as §1

[3] = system: peripheral blood mononuclear cells (PBMCs); experiment: MTT-based cell viability assay, normal cells; settings: for IC50: PBMCs (normal cells), 24 h, mean ± S.D.
Summary of the method: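 Nontumorigenic PBMCs were exposed 24 h to test compound at 0 and 0.01–400 μM in PBS (pH 7.4), using the same culture and dosing conditions as the tumour lines. MTT formazan was read at 570 nm. Percent cytotoxicity was plotted against log concentration, and IC50 taken from a nonlinear fit (bottom and top asymptotes, centre, Hill slope). Cisplatin reference; mean ± S.D.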

DL cell line = experiment: Apoptosis, AO/EB dual staining, DL cells; format: cell-based; settings: 24 h
EAC cell line = experiment: Apoptosis, AO/EB dual staining, EAC cells; format: cell-based; settings: 24 h
Summary of the method: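 Cells (1 × 10^6) exposed 24 h to test compound at 0.01, 0.1, 0.5, 1, 5 and 10 μM; washed twice with PBS (pH 7.4); stained 5 min in a dark cold room with acridine orange and ethidium bromide, 100 μg/mL each in PBS. Fluorescence microscopy in three replicates, about 1000 cells counted per group; orange/red nuclei scored as apoptotic (%). Cisplatin reference; mean ± S.D., n = 3, one-way ANOVA.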

[4] = DMSO-d6 stability study by 31P{1H} and 1H NMR; format: physicochemical; settings: for stability over time in DMSO-d6: 31P{1H} and 1H NMR at time intervals over 6 h
[5] = Solubility noted as property of the isolated complex; format: physicochemical; settings: qualitative

Question: Which results are given for `Cc1ccc(C(C)C)cc1.[Cl][Ge-]([Cl])[Cl].[Cl][Os-]1[P+](c2ccccc2)(c2ccccc2)C[P+]1(c1ccccc1)c1ccccc1` [Compound 8, [OsCl(η^6-p-cymene)(κ^2-dppm)]^+GeCl3^–]?
Answer: IC50 [1]: 8.3 ± 0.05 µM; SI PBMC/DL [1]: 19.42; IC50 [2]: 18.2 ± 0.05 µM; SI PBMC/EAC [2]: 8.86; cytotoxicity in normal cells, in words ([3]; PBMCs): negligible cytotoxicity; IC50 [3]: 161 ± 2.8 µM; apoptosis-inducing ability (DL cell line): stronger apoptosis-inducing ability than the rest of the tested compounds; apoptosis-inducing ability (EAC cell line): inducing apoptotic cell death; stability over time in DMSO-d6 [4]: some decomposition of the complex occurs; stability in DMSO (properties line of the synthesis) [4]: somewhat stable in DMSO; solubility in DMSO [5]: sparingly soluble

Question: What does the source list for `N.N.[Cl][Pt][Cl]` [cisplatin, reference compound]?
Answer: IC50 [1]: 0.19 ± 0.07 µM; SI PBMC/DL [1]: 79.2 and 79.15; IC50 [2]: 0.37 ± 0.1 µM; SI PBMC/EAC [2]: 40.64; IC50 [3]: 15.04 ± 0.05 µM

Question: With “[OsCl(η^6-p-cymene)(PPh3)(GeCl3)] [Compound 7]” as the compound, how does the IC50 [1] read?
Answer: 93 ± 2.8 µM

Question: And the “SI PBMC/DL” value [1]?
Answer: 4.28

Question: What about the “SI PBMC/EAC” value [2] of the same compound?
Answer: 3.83

Question: And the IC50 [3]?
Answer: 397.6 ± 3.5 µM

Question: And the “stability over time in DMSO-d6” value [4]?
Answer: somewhat less stable in DMSO-d6

Question: And the “stability in DMSO (properties line of the synthesis)” value [4]?
Answer: unstable in DMSO

Question: And the “solubility in DMSO” value [5]?
Answer: sparingly soluble

Question: What does the source list for `Cc1ccc(C(C)C)cc1.[Cl][Os-]([Cl])[P+](c1ccccc1)(c1ccccc1)c1ccccc1` [Compound 3, [OsCl2(η^6-p-cymene)(PPh3)]]?
Answer: SI PBMC/DL [1]: 1.33; SI PBMC/EAC [2]: 1.22; IC50 [3]: 149.9 ± 1.2 µM

Question: What does the source list for “[OsCl(η^6-p-cymene)(PPh3)(SnCl3)] [Compound 11]”?
Answer: IC50 [1]: 63.7 ± 1.3 µM; SI PBMC/DL [1]: 6.72; IC50 [2]: 87.3 ± 1.6 µM; SI PBMC/EAC [2]: 4.90; solubility in DMSO [5]: soluble in DMSO

Question: Which results are given for `Cc1ccc(C(C)C)cc1.[Cl][Os-]1[P+](c2ccccc2)(c2ccccc2)C[P+]1(c1ccccc1)c1ccccc1.[Cl][Sn-]([Cl])[Cl]` [Compound 10, [OsCl(η^6-p-cymene)(κ^2-dppm)]^+SnCl3^–]?
Answer: IC50 [1]: 15.8 ± 0.05 µM; SI PBMC/DL [1]: 9.18; IC50 [2]: 21.4 ± 0.57 µM; SI PBMC/EAC [2]: 6.78; IC50 [3]: 145 ± 1.8 µM; stability over time in DMSO-d6 [4]: stable in DMSO-d6 for as long as 6 h; stability in DMSO (properties line of the synthesis) [4]: stable in DMSO; solubility in DMSO [5]: readily soluble
